Paper PMC4712096 (The FEBS journal, 2015)
Peptide text beside a SMILES is read from it.

Columns and labels:
A3G = A3G (Homo sapiens, UniProt Q9HC16); experiment: Inhibition of deamination activity of purified A3G; type: biochemical
H9 cells = experiment: Alkaline comet assay in H9 cells; type: cell-based; conditions: no radiation; Tail DNA % and Olive Tail Moment
How it was run: (§1)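 Alkaline comet assay. One day after culturing, cells were pre-treated or not with peptides for 2 h, then γ-irradiated (4 Gy) or mock-irradiated. Cells were embedded in low-melting agarose. Lysis was 2 h in ice-cold 2.5 M NaCl, 100 mM EDTA, 10 mM Tris pH 10, 1% Triton X-100 and 10% DMSO. DNA was unwound 20 min at 4°C in NaOH/EDTA pH 13 and electrophoresed 45 V, 20 min. Slides were neutralised and stained with ethidium bromide. Tail DNA % and Olive tail moment were scored from random fields.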

SupT1 cells = experiment: Alkaline comet assay in SupT1 cells; type: cell-based; conditions: no radiation; Tail DNA % and Olive Tail Moment
How it was run: as §1

[1] = biological target: APOBEC3G (A3G), wild type, C-terminal His6 tag (human) (UniProt Q9HC16)
Chain of APOBEC3G (A3G), wild type, C-terminal His6 tag (human) (Q9HC16 whole entry): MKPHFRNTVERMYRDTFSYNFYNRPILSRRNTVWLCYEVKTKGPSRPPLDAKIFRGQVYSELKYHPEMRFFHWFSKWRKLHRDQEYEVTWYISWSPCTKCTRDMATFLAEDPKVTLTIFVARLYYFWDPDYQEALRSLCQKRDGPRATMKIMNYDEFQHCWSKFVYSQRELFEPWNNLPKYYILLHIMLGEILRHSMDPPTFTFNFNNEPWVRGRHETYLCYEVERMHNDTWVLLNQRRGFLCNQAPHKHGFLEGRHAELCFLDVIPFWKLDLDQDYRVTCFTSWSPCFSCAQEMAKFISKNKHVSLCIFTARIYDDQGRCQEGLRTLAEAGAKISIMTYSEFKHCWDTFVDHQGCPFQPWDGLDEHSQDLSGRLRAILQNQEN

[2] = biological target: APOBEC3G (A3G), wild type, C-terminal His6 tag (human, UniProt Q9HC16 1-384); experiment: cell-based or functional assay
Chain of APOBEC3G (A3G), wild type, C-terminal His6 tag (Q9HC16 whole entry): as above

Chain of A3G (Q9HC16 whole entry): as above

## CSCC[C@H](NC(=O)[C@H](Cc1c[nH]cn1)NC(=O)[C@H](Cc1c[nH]cn1)NC(=O)[C@H](CCCCN)NC(=O)[C@@H](N)C(C)C)C(=O)N[C@@H](Cc1ccc(O)cc1)C(=O)N[C@H](C(=O)N[C@@H](CO)C(=O)NCC(=O)N[C@@H](CCCCN)C(=O)N[C@@H](C)C(=O)N[C@@H](CCCNC(=N)N)C(=O)NCC(=O)N[C@@H](Cc1c[nH]c2ccccc12)C(=O)N[C@@H](Cc1ccccc1)C(=O)O)C(C)C [Vif25-39]
A3G
  IC50: 0.6 µM
H9 cells
  DNA damage in non-irradiated H9 cells (comet assay): did not induce any damage
SupT1 cells
  DNA damage in non-irradiated SupT1 cells (comet assay): did not induce any damage

## Vif 25-39 (26A) (peptide)
[1]
  IC50 of inhibition of ssDNA deamination by purified A3G: 8 µM

## Vif 25-39 (27AA28) (peptide)
[1]
  IC50 of inhibition of ssDNA deamination by purified A3G: 4.5 µM

## Vif105-119 (peptide)
[1]
  IC50 of inhibition of ssDNA deamination by purified A3G: 0.1 µM

## CC(C)C[C@H](NC(=O)[C@H](Cc1ccc(O)cc1)NC(=O)[C@@H](NC(=O)[C@H](CCC(=O)O)NC(=O)[C@H](Cc1cnc[nH]1)NC(=O)[C@H](CCCNC(=N)N)NC(=O)CNC(=O)[C@H](CCCNC(=N)N)NC(=O)[C@@H](NC(=O)[C@@H](N)Cc1c[nH]c2ccccc12)C(C)C)[C@@H](C)O)C(=O)N[C@@H](CS)C(=O)N[C@@H](Cc1ccc(O)cc1)C(=O)N[C@@H](CCC(=O)O)C(=O)N[C@H](C(=O)N[C@@H](CCC(=O)O)C(=O)O)C(C)C [Peptide A3G211-225] (H-WVRGRHETYLCYEVE-OH)
A3G
  IC50: 10 µM

## CSCC[C@H](NC(=O)[C@@H](N)CCCNC(=N)N)C(=O)N[C@@H](Cc1c[nH]cn1)C(=O)N[C@@H](CC(N)=O)C(=O)N[C@@H](CC(=O)O)C(=O)N[C@H](C(=O)N[C@@H](Cc1c[nH]c2ccccc12)C(=O)N[C@H](C(=O)N[C@@H](CC(C)C)C(=O)N[C@@H](CC(C)C)C(=O)N[C@@H](CC(N)=O)C(=O)N[C@@H](CCC(N)=O)C(=O)N[C@@H](CCCNC(=N)N)C(=O)N[C@@H](CCCNC(=N)N)C(=O)NCC(=O)O)C(C)C)[C@@H](C)O [Peptide A3G226-240] (H-RMHNDTWVLLNQRRG-OH)
A3G
  IC50: 60 µM

## CC(C)C[C@H](NC(=O)[C@@H](N)CCCNC(=N)N)C(=O)N[C@@H](Cc1ccc(O)cc1)C(=O)N[C@@H](Cc1ccc(O)cc1)C(=O)N[C@@H](Cc1ccccc1)C(=O)N[C@@H](Cc1c[nH]c2ccccc12)C(=O)N[C@@H](CC(=O)O)C(=O)O [Peptide A3F305-311] (H-RLYYFWD-OH)
A3G
  IC50: 1 µM
H9 cells
  DNA damage in non-irradiated H9 cells (comet assay): did not induce breaks
SupT1 cells
  DNA damage in non-irradiated SupT1 cells (comet assay): did not induce breaks

## Vif26-39 (peptide)
[1]
  IC50 of inhibition of ssDNA deamination by purified A3G: 80 µM

## Vif25-36 (peptide)
[1]
  IC50 of inhibition of ssDNA deamination by purified A3G: 50 µM

## Vif 25-39 (26AAA28) (peptide)
[1]
  IC50 of inhibition of ssDNA deamination by purified A3G: 10 µM

## CC(C)C[C@H](NC(=O)[C@H](CCCNC(=N)N)NC(=O)[C@H](C)N)C(=O)N[C@@H](Cc1ccc(O)cc1)C(=O)N[C@@H](Cc1ccc(O)cc1)C(=O)N[C@@H](Cc1ccccc1)C(=O)N[C@@H](Cc1c[nH]c2ccccc12)C(=O)N[C@@H](CC(=O)O)C(=O)N[C@H](C(=O)O)[C@@H](C)O [Peptide A3F304-312] (H-ARLYYFWDT-OH)
A3G
  IC50: 8 µM
H9 cells
  DNA damage in non-irradiated H9 cells (comet assay): did not induce breaks
SupT1 cells
  DNA damage in non-irradiated SupT1 cells (comet assay): did not induce breaks

## CC[C@H](C)[C@H](N)C(=O)N[C@@H](Cc1c[nH]cn1)C(=O)N[C@@H](CC(C)C)C(=O)N[C@@H](Cc1ccc(O)cc1)C(=O)N[C@@H](Cc1ccc(O)cc1)C(=O)N[C@@H](Cc1ccccc1)C(=O)N[C@@H](CC(=O)O)C(=O)N[C@@H](CS)C(=O)N[C@@H](Cc1ccccc1)C(=O)O [Vif107-115] (H-IHLYYFDCF-OH)
A3G
  Ki: ~1710 nM
H9 cells
  DNA damage in non-irradiated H9 cells (comet assay): did not induce any damage
SupT1 cells
  DNA damage in non-irradiated SupT1 cells (comet assay): did not induce any damage

## CSCC[C@H](NC(=O)[C@H](Cc1c[nH]cn1)NC(=O)[C@H](Cc1c[nH]cn1)NC(=O)[C@H](CCCCN)NC(=O)[C@@H](N)C(C)C)C(=O)N[C@@H](Cc1ccc(O)cc1)C(=O)N[C@H](C(=O)N[C@@H](CO)C(=O)NCC(=O)N[C@@H](CCCCN)C(=O)N[C@@H](C)C(=O)N[C@@H](CCCNC(=N)N)C(=O)O)C(C)C [Vif25-36]
A3G
  IC50: 50 µM

## CSCC[C@H](NC(=O)[C@H](Cc1c[nH]cn1)NC(=O)[C@H](Cc1c[nH]cn1)NC(=O)[C@H](C)NC(=O)[C@@H](N)C(C)C)C(=O)N[C@@H](Cc1ccc(O)cc1)C(=O)N[C@H](C(=O)N[C@@H](CO)C(=O)NCC(=O)N[C@@H](CCCCN)C(=O)N[C@@H](C)C(=O)N[C@@H](CCCNC(=N)N)C(=O)NCC(=O)N[C@@H](Cc1c[nH]c2ccccc12)C(=O)N[C@@H](Cc1ccccc1)C(=O)O)C(C)C [Vif 25-39 (26A)]
A3G
  IC50: 8 µM

## CSCC[C@H](NC(=O)[C@H](C)NC(=O)[C@H](C)NC(=O)[C@H](C)NC(=O)[C@@H](N)C(C)C)C(=O)N[C@@H](Cc1ccc(O)cc1)C(=O)N[C@H](C(=O)N[C@@H](CO)C(=O)NCC(=O)N[C@@H](CCCCN)C(=O)N[C@@H](C)C(=O)N[C@@H](CCCNC(=N)N)C(=O)NCC(=O)N[C@@H](Cc1c[nH]c2ccccc12)C(=O)N[C@@H](Cc1ccccc1)C(=O)O)C(C)C [Vif 25-39 (26AAA28)] (H-VAAAMYVSGKARGWF-OH)
A3G
  IC50: 10 µM

## CSCC[C@H](NC(=O)[C@H](C)NC(=O)[C@H](C)NC(=O)[C@H](CCCCN)NC(=O)[C@@H](N)C(C)C)C(=O)N[C@@H](Cc1ccc(O)cc1)C(=O)N[C@H](C(=O)N[C@@H](CO)C(=O)NCC(=O)N[C@@H](CCCCN)C(=O)N[C@@H](C)C(=O)N[C@@H](CCCNC(=N)N)C(=O)NCC(=O)N[C@@H](Cc1c[nH]c2ccccc12)C(=O)N[C@@H](Cc1ccccc1)C(=O)O)C(C)C [Vif 25-39 (27AA28)] (H-VKAAMYVSGKARGWF-OH)
A3G
  IC50: 4.5 µM

## Vif25-39 (peptide)
[1]
  IC50 of inhibition of ssDNA deamination by purified A3G: 0.6 µM

## IHLYYFDCF [Vif107-115]
[2]
  IC50 of inhibition of ssDNA deamination by purified A3G: 0.1 µM

## RMHNDTWVLLNQRRG [A3G226-240]
[1]
  IC50 of inhibition of ssDNA deamination by purified A3G: 60 µM

## WVRGRHETYLCYEVE [A3G211-225]
[1]
  IC50 of inhibition of ssDNA deamination by purified A3G: 10 µM

## RLYYFWD [A3F305-311]
[1]
  IC50 of inhibition of ssDNA deamination by purified A3G: 1 µM

## ARLYYFWDT [A3F304-312]
[1]
  IC50 of inhibition of ssDNA deamination by purified A3G: 8 µM
